Drawing on ChEMBL document CHEMBL3872269, “Design, synthesis and cytotoxic activities of scopoletin-isoxazole and scopoletin-pyrazole hybrids” (Bioorg Med Chem Lett, 2017), this text covers IC50 for 14 compounds.

Experiment [1] in a line: Growth inhibition of human SW620 cells after 48 hrs by MTT assay. It counts as functional, cell-based. Particulars: SW-620, 48 h. A digest of the protocol:
(§1)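 In vitro cytotoxicity screen on human cell lines. Value reported as IC50, the concentration causing 50% inhibition of the cells.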
(Formazan colour is commonly taken as a measure of viable cells.)

The nature of experiment [2]: Growth inhibition of human HuH7 cells after 48 hrs by MTT assay. It counts as functional, cell-based. As to conditions: Huh-7, 48 h. A digest of the protocol:
as §1

The nature of experiment [3]: Growth inhibition of human HCT116 cells after 48 hrs by MTT assay. It counts as functional, cell-based. As to conditions: HCT-116, 48 h. A digest of the protocol:
as §1

Experiment [4] is described as follows: Growth inhibition of human HFL1 cells after 48 hrs by MTT assay. The experiment is classed as cell-based. Particulars: HFL1, 48 h. The gist of the method: as §1

Take `COc1cc2ccc(=O)oc2cc1OC(=O)c1c(C)noc1-c1ccccc1`: the IC50 (commonly the concentration that inhibits the measured activity by half) in experiment [1] is 23.4 µM; in experiment [2], more than 25 µM; in experiment [3], 22.7 µM; in experiment [4], 69.3 µM.
In the same order, the values of `COc1cc2cc(NC(=O)c3c(C)noc3-c3ccccc3F)c(=O)oc2cc1OCCN1CCOCC1` are 13.9 µM, 14.7 µM, 15.6 µM and 68.5 µM.
For `COc1cc2ccc(=O)oc2cc1OC(=O)c1c(-c2ccc([N+](=O)[O-])cc2)n[nH]c1C`, the IC50 in experiment [1], in experiment [2] and in experiment [3] was more than 25 µM throughout.
With `COc1cc2ccc(=O)oc2cc1OC(=O)c1c(C)noc1-c1ccc([N+](=O)[O-])cc1`, the IC50 was found to be 9.83 µM in experiment [1], 8.76 µM in experiment [2], 9.21 µM in experiment [3] and 90.9 µM in experiment [4].
With `COc1cc2ccc(=O)oc2cc1OC(=O)c1c(-c2ccccc2F)n[nH]c1C`, the half-inhibitory concentration (IC50) in experiment [1], in experiment [2] and in experiment [3] was more than 25 µM each time.
With `COc1cc2ccc(=O)oc2cc1OC(=O)c1c(-c2ccc(Cl)cc2)n[nH]c1C`, the half-inhibitory concentration (IC50) in experiment [1] amounted to 17.1 µM; in experiment [2], 16.2 µM; in experiment [3] it was 13.8 µM; in experiment [4], 47 µM.
Take `COc1cc2cc(NC(=O)c3c(C)noc3-c3ccccc3)c(=O)oc2cc1OCCN1CCOCC1`: the half-maximal inhibitory concentration (IC50) in experiment [1] is more than 25 µM; in experiment [2], more than 25 µM; in experiment [3], 20.9 µM.
As for `COc1cc2ccc(=O)oc2cc1OC(=O)c1c(C)noc1-c1ccccc1F`, the IC50 in experiment [1], in experiment [2] and in experiment [3] was more than 25 µM each time.
`COc1cc2cc(NC(=O)c3c(C)noc3-c3ccc(Cl)cc3)c(=O)oc2cc1OCCN1CCOCC1`: the IC50 in experiment [1], in experiment [2] and in experiment [3] was more than 25 µM in each case.
Regarding `COc1cc2ccc(=O)oc2cc1OC(=O)c1c(-c2ccccc2)n[nH]c1C`, the IC50 in experiment [1], in experiment [2] and in experiment [3] was more than 25 µM each time.
On to `COc1cc2cc(NC(=O)c3c(C)noc3-c3ccc([N+](=O)[O-])cc3)c(=O)oc2cc1OCCN1CCOCC1`, for which the IC50 in experiment [1] turned out to be 10.5 µM; in experiment [2] it was 12.1 µM; in experiment [3], 10.3 µM; in experiment [4] it was 74.2 µM.
In the same order, the values of `COc1cc2ccc(=O)oc2cc1OC(=O)c1c(C)noc1-c1ccc(Cl)cc1` are 12.7 µM, 12.4 µM, 10.9 µM and 42.2 µM.
Take `COc1cc2ccc(=O)oc2cc1O` [SCOPOLETIN]: the IC50 in experiment [1], in experiment [2] and in experiment [3] was more than 25 µM throughout.
Take `CCN(CC)CCNC(=O)c1c(C)[nH]c(/C=C2\C(=O)Nc3ccc(F)cc32)c1C` [SUNITINIB]: the IC50 in experiment [1] amounted to 6.25 µM; in experiment [2] it was 3.03 µM; in experiment [3], 5.62 µM.
